Measurements published in ChEMBL document CHEMBL1649213, “The arabinosyltransferase EmbC is inhibited by ethambutol in Mycobacterium tuberculosis” (2009).
Values after ≈ are worked out from the molar mass of the structure shown. Active and inactive are the calls of the source. The calls are words filed in the database; no cut-off is given here.

Tests used:
[1] = tested on: Mycolicibacterium smegmatis; assay: Antimicrobial activity against Mycobacterium smegmatis expressing EmbC M286L mutant gene at 32 ug/ml after 48 hrs; assay type: functional, organism-based
[2] = tested on: Mycobacterium tuberculosis; assay: Antimicrobial activity against Mycobacterium tuberculosis expressing EmbC gene after 48 hrs by agar proportion method; assay type: functional
[3] = tested on: Mycolicibacterium smegmatis; assay: Antimicrobial activity against Mycobacterium smegmatis expressing EmbC gene after 48 hrs by agar proportion method; assay type: functional, organism-based
[4] = tested on: Mycolicibacterium smegmatis; assay: Antimicrobial activity against Mycobacterium smegmatis expressing EmbC D280G mutant gene after 48 hrs by agar proportion method; assay type: functional
[5] = tested on: Mycolicibacterium smegmatis; assay: Antimicrobial activity against Mycobacterium smegmatis expressing EmbC M286V mutant gene after 48 hrs by agar proportion method; assay type: functional
[6] = tested on: Mycolicibacterium smegmatis; assay: Antimicrobial activity against Mycobacterium smegmatis expressing EmbC M286I mutant gene after 48 hrs by agar proportion method; assay type: functional
[7] = tested on: Mycolicibacterium smegmatis; assay: Antimicrobial activity against Mycobacterium smegmatis expressing EmbC M286L mutant gene after 48 hrs by agar proportion method; assay type: functional
[8] = tested on: Mycolicibacterium smegmatis; assay: Antimicrobial activity against Mycobacterium smegmatis expressing EmbC D280G mutant gene at 32 ug/ml after 48 hrs; assay type: functional, organism-based
[9] = tested on: Mycobacterium tuberculosis; assay: Inhibition of Mycobacterium tuberculosis EmbC assessed as effect on LAM production at 1 ug/ml after 2 hrs by immunoblotting
Method in brief: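 M. tuberculosis grown in 7H9 plus 10% OADC with hygromycin 100 µg/ml, kanamycin 20 µg/ml and EMB 0 to 128 µg/ml for 14 days. Cells extracted in phenol-water (1:1) at 80°C for 2 h, then chloroform added. Aqueous phase run on denaturing, nonreducing acrylamide gels with periodic acid-Schiff staining or CS-35 anti-LAM immunoblot.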

[10] = tested on: Mycolicibacterium smegmatis; assay: Antimicrobial activity against Mycobacterium smegmatis expressing EmbC M286I mutant gene at 32 ug/ml; assay type: functional, organism-based
[11] = tested on: T1, Probable arabinosyltransferase A (Mycobacterium smegmatis (strain ATCC 700084 / mc(2)155)), A0R612 [D280G]; assay: Inhibition of Mycobacterium smegmatis EmbC D280G mutant assessed as effect on LAM production at 32ug/ml after 2 hrs by immunoblotting; settings: Mycolicibacterium smegmatis
T1 sequence (whole entry): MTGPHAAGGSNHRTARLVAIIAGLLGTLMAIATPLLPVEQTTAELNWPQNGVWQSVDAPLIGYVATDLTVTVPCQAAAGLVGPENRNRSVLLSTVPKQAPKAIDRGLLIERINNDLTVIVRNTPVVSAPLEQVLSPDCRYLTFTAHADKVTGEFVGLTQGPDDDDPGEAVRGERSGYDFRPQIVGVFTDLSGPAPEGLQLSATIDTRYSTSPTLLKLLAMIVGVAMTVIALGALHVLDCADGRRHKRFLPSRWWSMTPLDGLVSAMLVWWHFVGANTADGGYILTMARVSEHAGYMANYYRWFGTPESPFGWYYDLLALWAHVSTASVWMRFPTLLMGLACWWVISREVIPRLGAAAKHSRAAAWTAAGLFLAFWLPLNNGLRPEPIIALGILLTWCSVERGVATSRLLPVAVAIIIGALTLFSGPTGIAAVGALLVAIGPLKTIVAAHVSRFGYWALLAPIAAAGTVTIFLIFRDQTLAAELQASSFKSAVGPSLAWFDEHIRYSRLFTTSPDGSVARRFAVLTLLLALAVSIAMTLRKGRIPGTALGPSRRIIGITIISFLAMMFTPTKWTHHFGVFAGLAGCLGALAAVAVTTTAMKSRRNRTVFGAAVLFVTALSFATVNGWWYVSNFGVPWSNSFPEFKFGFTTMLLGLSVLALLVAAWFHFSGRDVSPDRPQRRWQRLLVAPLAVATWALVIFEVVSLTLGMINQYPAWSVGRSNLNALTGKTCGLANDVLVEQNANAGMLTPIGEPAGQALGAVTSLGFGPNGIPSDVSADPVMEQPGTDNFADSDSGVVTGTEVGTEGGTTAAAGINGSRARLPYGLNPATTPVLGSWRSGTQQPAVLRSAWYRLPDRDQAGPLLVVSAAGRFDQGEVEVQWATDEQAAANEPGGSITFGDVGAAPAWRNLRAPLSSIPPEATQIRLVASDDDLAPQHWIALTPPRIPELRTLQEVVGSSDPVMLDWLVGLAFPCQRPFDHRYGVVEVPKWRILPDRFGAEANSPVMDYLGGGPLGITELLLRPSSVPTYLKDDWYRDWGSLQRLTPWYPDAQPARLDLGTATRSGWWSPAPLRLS

[12] = tested on: Mycobacterium tuberculosis; assay: Antimicrobial activity against Mycobacterium tuberculosis expressing EmbC gene after 48 hrs; assay type: functional
[13] = tested on: Mycobacterium tuberculosis; assay: Antimicrobial activity against Mycobacterium tuberculosis embA gene after 48 hrs by agar proportion method; assay type: functional
[14] = tested on: Mycolicibacterium smegmatis; assay: Antimicrobial activity against Mycobacterium smegmatis expressing EmbC M286V mutant gene at 32 ug/ml after 48 hrs; assay type: functional, organism-based

CC[C@@H](CO)NCCN[C@@H](CC)CO [ETHAMBUTOL]
Activity [1]: inactive | MIC90 [2]: 1 µg/mL (≈ 4.89 µM) | MIC [3]: inactive | MIC [4]: 64 µg/mL (≈ 313 µM) | MIC [5]: 32 µg/mL (≈ 157 µM) | MIC [6]: 32 µg/mL (≈ 157 µM) | MIC [7]: 64 µg/mL (≈ 313 µM) | Activity [8]: inactive | inhibition [9]: Active | Activity [10]: inactive | inhibition [11]: Active | MIC [12]: 3 µg/mL (≈ 14.7 µM) | MIC [13]: 3 µg/mL (≈ 14.7 µM) | Activity [14]: inactive
